Consider five compounds from ChEMBL document CHEMBL4311965, “Antimicrobial activity of amphipathic α,α-disubstituted β-amino amide derivatives against ESBL - CARBA producing multi-resistant bacteria; effect of halogenation, lipophilicity and cationic character” (Eur J Med Chem, 2019).

Converted amounts (≈) assume the structure as drawn.

The nature of series [1]: Aqueous solubility of the compound in DMSO. The class given is physicochemical.
Series [2] deals with Enterococcus faecium. Description: Antibacterial activity against multidrug-resistant Enterococcus faecium 50673722 cultured in BHIB medium assessed as reduction in bacterial growth incubated for 24 hrs by microdilution susceptibility test. The class given is functional. Conditions: Enterococcus faecium, 50673722, 24 h. Put shortly:
(§1)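 Enterococci grown in Brain Heart Infusion broth, otherwise broth microdilution per CLSI M07-A9 (modified). Concentrated DMSO stocks kept at r.t. and diluted in double-distilled water, final DMSO <1%. Inoculum 1–1.2 x 10⁶ cells/mL mixed 1:1 with compound. 37 °C, 24 h, four parallels. OD₆₀₀ read-out, lowest concentration with no growth.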
(In general: In broth dilution the organism is exposed to a series of concentrations in liquid medium.)

Series [3] concerns Escherichia coli. As to the kind of experiment: Antibacterial activity against Escherichia coli ATCC 25922 cultured in MHB medium assessed as no bacterial growth incubated at 37 degC for 24 hrs by microdilution susceptibility test. The class given is functional. Conditions: ATCC 25922, 24 h. Put shortly:
(§2)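 Broth microdilution per CLSI M07-A9 with modifications. Inoculum about 2.5–3 x 10⁴ cells/mL in Mueller-Hinton broth, mixed 1:1 with test derivative. DMSO stocks diluted in double-distilled water, final DMSO <1%. Incubation 24 h at 37 °C (20 °C for C. glutamicum). Growth and sterility controls included; oxytetracycline reference.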

Series [4] relates to Acinetobacter baumannii. As to the kind of experiment: Antibacterial activity against multidrug-resistant Acinetobacter baumannii K12-21 producing oxcillinase-58 cultured in MHB medium assessed as reduction in bacterial growth incubated for 24 hrs by microdilution susceptibility test. The class given is functional. The settings on record: K12-21, 24 h. Put shortly:
(§3)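 Broth microdilution per CLSI M07-A9 (modified). Working solutions made from concentrated DMSO stocks kept at r.t., diluted in double-distilled water, final DMSO <1%. Inoculum 1–1.2 x 10⁶ cells/mL in Mueller-Hinton broth, mixed 1:1 with compound. 37 °C, 24 h, four parallels. Read as OD₆₀₀. Where precipitation left residual OD, the point of major OD decrease was taken as the inhibitory concentration.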

Series [5] deals with Escherichia coli. Description: Antibacterial activity against multidrug-resistant Escherichia coli 50676002 producing New Delhi metallo-beta-lactamase-1 cultured in MHB medium assessed as reduction in bacterial growth incubated for 24 hrs by microdilution susceptibility test. The class given is functional. The settings on record: Escherichia coli, 50676002, 24 h. Put shortly:
as §3

Series [6] has as its system Pseudomonas aeruginosa. Description: Antibacterial activity against multidrug-resistant Pseudomonas aeruginosa K34-7 producing Verona integron encoded metallo beta-lactamse-2 cultured in MHB medium assessed as reduction in bacterial growth incubated for 24 hrs by microdilution susceptibility test. Conditions: K34-7, 24 h. It counts as functional. Put shortly:
as §3

The subject of series [7] is Acinetobacter baumannii. As to the kind of experiment: Antibacterial activity against multidrug-resistant Acinetobacter baumannii K63-58 producing oxcillinase-23 cultured in MHB medium assessed as reduction in bacterial growth incubated for 24 hrs by microdilution susceptibility test. The class given is functional. Conditions: K63-58, 24 h. Put shortly:
as §3

Series [8] has as its system Enterococcus faecium. Description: Antibacterial activity against multidrug-resistant Enterococcus faecium K36-18 cultured in BHIB medium assessed as reduction in bacterial growth incubated for 24 hrs by microdilution susceptibility test. It counts as functional. The settings on record: K36-18, 24 h. The procedure, abridged: as §1
Series [9] concerns Staphylococcus aureus. Description: Antibacterial activity against multidrug-resistant Staphylococcus aureus 85/2082 cultured in MHB medium assessed as reduction in bacterial growth incubated for 24 hrs by microdilution susceptibility test. The class given is functional. Conditions: 85/2082, 24 h. The procedure, abridged: as §3
Series [10] has as its system Staphylococcus aureus. Description: Antibacterial activity against Staphylococcus aureus ATCC 9144 cultured in MHB medium assessed as no bacterial growth incubated at 37 degC for 24 hrs by microdilution susceptibility test. The class given is functional. The settings on record: ATCC 9144, 24 h. The procedure, abridged:
as §2

The test system of series [11] is Pseudomonas aeruginosa. Description: Antibacterial activity against multidrug-resistant Pseudomonas aeruginosa K34-73 producing Verona integron encoded metallo beta-lactamse-4 cultured in MHB medium assessed as reduction in bacterial growth incubated for 24 hrs by microdilution susceptibility test. The settings on record: K34-73, 24 h. It counts as functional. Put shortly:
as §3

In series [12] the test system is Staphylococcus aureus. Description: Antibacterial activity against multidrug-resistant Staphylococcus aureus NCTC 10442 cultured in MHB medium assessed as reduction in bacterial growth incubated for 24 hrs by microdilution susceptibility test. It counts as functional. The settings on record: NCTC 10442, 24 h. The procedure, abridged:
as §3

Another series concerns HepG2. Description: Cytotoxicity against human HepG2 cells assessed as reduction in cell viability incubated for 4 hrs by CellTiter 96 Aqueous One Solution Reagent based assay. Conditions: HepG2, 4 h. The procedure, abridged:
(§4)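 HepG2 and MRC-5 cells seeded at 35 000 and 15 000 cells/well respectively, then held overnight at 37 °C, 5% CO₂. Compounds in serum-free MEM Earle's applied for 4 h. MTS reagent (CellTiter 96 AQueous One) added for a further 1 h, absorbance read at 485 nm. Survival expressed relative to medium (negative) and Triton X-100 (positive) controls.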

The test system of series [13] is Staphylococcus aureus. Description: Antibacterial activity against multidrug-resistant Staphylococcus aureus N315 cultured in MHB medium assessed as reduction in bacterial growth incubated for 24 hrs by microdilution susceptibility test. It counts as functional. Conditions: N315, 24 h. The procedure, abridged: as §3
For another series, the system named is Klebsiella pneumoniae. Description: Antibacterial activity against multidrug-resistant Klebsiella pneumoniae 50625602 producing oxcillinase-245 cultured in MHB medium assessed as reduction in bacterial growth incubated for 24 hrs by microdilution susceptibility test. It counts as functional. Conditions: Klebsiella pneumoniae, 50625602, 24 h. The procedure, abridged: as §3

The subject of another series is MRC5. Description: Cytotoxicity against human MRC5 cells assessed as reduction in cell viability incubated for 4 hrs by CellTiter 96 Aqueous One Solution Reagent based assay. The settings on record: MRC5, 4 h. The procedure, abridged: as §4
Series [14] deals with Enterococcus faecium. Description: Antibacterial activity against multidrug-resistant Enterococcus faecium TUH50-22 cultured in BHIB medium assessed as reduction in bacterial growth incubated for 24 hrs by microdilution susceptibility test. The class given is functional. Conditions: TUH50-22, 24 h. Put shortly: as §1

By MIC is commonly meant the lowest concentration found to suppress growth. Usually EC50 stands for the concentration giving half of the maximal effect. Consider `NCCNC(=O)C(CN)(Cc1ccccc1C(F)(F)F)Cc1ccccc1C(F)(F)F`, for which, in series [1], the solubility entry is “Soluble”. Besides, the MIC was 32 µg/mL (≈ 71.5 µM) in the series on Enterococcus faecium [2]; 32 µg/mL (≈ 71.5 µM) with Escherichia coli [3]; > 32 µg/mL in the series with Acinetobacter baumannii [4]; > 32 µg/mL in the series with Escherichia coli [5]; > 32 µg/mL with Pseudomonas aeruginosa [6]; > 32 µg/mL in the series with Acinetobacter baumannii [7]. Also, the MIC in the series on Enterococcus faecium [8] was > 32 µg/mL; with Staphylococcus aureus [9], > 32 µg/mL; with Staphylococcus aureus [10] it was 32 µg/mL (≈ 71.5 µM); in the series on Pseudomonas aeruginosa [11], > 32 µg/mL; in the series on Staphylococcus aureus [12] it was > 32 µg/mL; in the series with Staphylococcus aureus [13], > 32 µg/mL. Also, the MIC in the series on Klebsiella pneumoniae and with Enterococcus faecium [14] was > 32 µg/mL in each case. Also, the concentration for a half-maximal effect (EC50) in the series with HepG2 turned out to be 45 µg/mL (≈ 101 µM); with MRC5, 42 µg/mL (≈ 93.9 µM).
Turning to `NCCNCC(CN)(Cc1cc(Br)cc(Br)c1)Cc1cc(Br)cc(Br)c1`, the MIC in the series with Enterococcus faecium [2] was found to be 4 µg/mL (≈ 6.52 µM); with Escherichia coli [3] it was 4 µg/mL (≈ 6.52 µM); in the series on Acinetobacter baumannii [4], 16 µg/mL (≈ 26.1 µM); in the series on Escherichia coli [5], 8 µg/mL (≈ 13 µM); in the series on Pseudomonas aeruginosa [6], 16 µg/mL (≈ 26.1 µM); with Acinetobacter baumannii [7], 8 µg/mL (≈ 13 µM). For the same compound, the MIC was 8 µg/mL (≈ 13 µM) in the series on Enterococcus faecium [8]; 8 µg/mL (≈ 13 µM) in the series with Staphylococcus aureus [9]; 2 µg/mL (≈ 3.26 µM) in the series with Staphylococcus aureus [10]; 16 µg/mL (≈ 26.1 µM) with Pseudomonas aeruginosa [11]; 4 µg/mL (≈ 6.52 µM) with Staphylococcus aureus [12]; 4 µg/mL (≈ 6.52 µM) in the series with Staphylococcus aureus [13]. Besides, the minimum inhibitory concentration (MIC) with Klebsiella pneumoniae came out at 16 µg/mL (≈ 26.1 µM); with Enterococcus faecium [14] it was 4 µg/mL (≈ 6.52 µM). Moreover, the results for the EC50 in the series on HepG2 and in the series on MRC5 were 12 µg/mL (≈ 19.6 µM) and 15 µg/mL (≈ 24.5 µM), respectively.
For the compound `NCCNCC(CN)(Cc1ccccc1Br)Cc1ccccc1Br`, the minimum inhibitory concentration (MIC) with Enterococcus faecium [2] is 16 µg/mL (≈ 35.1 µM); in the series with Escherichia coli [3], 16 µg/mL (≈ 35.1 µM); in the series on Acinetobacter baumannii [4], 16 µg/mL (≈ 35.1 µM); with Escherichia coli [5], 16 µg/mL (≈ 35.1 µM); in the series on Pseudomonas aeruginosa [6] it was 32 µg/mL (≈ 70.3 µM); in the series on Acinetobacter baumannii [7], 16 µg/mL (≈ 35.1 µM). Also, the minimum inhibitory concentration (MIC) was 16 µg/mL (≈ 35.1 µM) with Enterococcus faecium [8]; 8 µg/mL (≈ 17.6 µM) in the series with Staphylococcus aureus [9]; 16 µg/mL (≈ 35.1 µM) in the series on Staphylococcus aureus [10]; 32 µg/mL (≈ 70.3 µM) in the series on Pseudomonas aeruginosa [11]; 16 µg/mL (≈ 35.1 µM) in the series on Staphylococcus aureus [12]; 8 µg/mL (≈ 17.6 µM) in the series with Staphylococcus aureus [13]. In addition, the MIC in the series on Klebsiella pneumoniae and with Enterococcus faecium [14] was 16 µg/mL (≈ 35.1 µM) in each case. Further, the half-maximal effective concentration (EC50) with HepG2 stood at 18 µg/mL (≈ 39.5 µM); in the series on MRC5, 8 µg/mL (≈ 17.6 µM).
Turning to `NCCNCC(CN)(Cc1cc(C(F)(F)F)cc(C(F)(F)F)c1)Cc1cc(C(F)(F)F)cc(C(F)(F)F)c1`, the minimal inhibitory concentration (MIC) in the series with Enterococcus faecium [2] stood at 4 µg/mL (≈ 7.02 µM); in the series on Escherichia coli [3], 4 µg/mL (≈ 7.02 µM); in the series on Acinetobacter baumannii [4], 8 µg/mL (≈ 14 µM); with Escherichia coli [5], 8 µg/mL (≈ 14 µM); with Pseudomonas aeruginosa [6], 32 µg/mL (≈ 56.2 µM); in the series on Acinetobacter baumannii [7] it was 8 µg/mL (≈ 14 µM). Also, the minimal inhibitory concentration (MIC) came out at 8 µg/mL (≈ 14 µM) with Enterococcus faecium [8]; 8 µg/mL (≈ 14 µM) in the series on Staphylococcus aureus [9]; 4 µg/mL (≈ 7.02 µM) with Staphylococcus aureus [10]; 32 µg/mL (≈ 56.2 µM) in the series on Pseudomonas aeruginosa [11]; 8 µg/mL (≈ 14 µM) with Staphylococcus aureus [12]; 8 µg/mL (≈ 14 µM) in the series on Staphylococcus aureus [13]. For the same compound, the MIC in the series with Klebsiella pneumoniae was 8 µg/mL (≈ 14 µM); in the series with Enterococcus faecium [14] it was 4 µg/mL (≈ 7.02 µM). Further, the EC50 in the series with HepG2 turned out to be 7 µg/mL (≈ 12.3 µM); in the series with MRC5 it was 14 µg/mL (≈ 24.6 µM).
Take `N=C(N)NCCNC(=O)C(CNC(=N)N)(Cc1cc(Br)cc(Br)c1)Cc1cc(Br)cc(Br)c1`: the minimal inhibitory concentration (MIC) amounted to 4 µg/mL (≈ 5.63 µM) in the series with Enterococcus faecium [2]; 8 µg/mL (≈ 11.3 µM) in the series on Escherichia coli [3]; 16 µg/mL (≈ 22.5 µM) in the series with Acinetobacter baumannii [4]; 8 µg/mL (≈ 11.3 µM) in the series with Escherichia coli [5]; 16 µg/mL (≈ 22.5 µM) in the series with Pseudomonas aeruginosa [6]; 16 µg/mL (≈ 22.5 µM) in the series with Acinetobacter baumannii [7]. Further, the MIC in the series with Enterococcus faecium [8] was determined as 4 µg/mL (≈ 5.63 µM); in the series on Staphylococcus aureus [9], 2 µg/mL (≈ 2.81 µM); in the series on Staphylococcus aureus [10], 1 µg/mL (≈ 1.41 µM); with Pseudomonas aeruginosa [11] it was 16 µg/mL (≈ 22.5 µM); in the series on Staphylococcus aureus [12], 2 µg/mL (≈ 2.81 µM); with Staphylococcus aureus [13], 2 µg/mL (≈ 2.81 µM). In addition, the MIC turned out to be 16 µg/mL (≈ 22.5 µM) with Klebsiella pneumoniae and 2 µg/mL (≈ 2.81 µM) in the series with Enterococcus faecium [14]. Moreover, the concentration giving a half-maximal response (EC50) in the series on HepG2 and in the series on MRC5 was > 64 µg/mL each time.
